Assay results from ChEMBL document CHEMBL1914413, “Using the pER8:GUS reporter system to screen for phytoestrogens from Caesalpinia sappan” (J Nat Prod, 2011).
Calls of active or inactive are those of the source. The rule behind the calls is not given here.

Key:
[1] = test system: HepG2; assay: Cytotoxicity against human HepG2 cells after 3 days by MTT assay; assay type: functional, cell-based
[2] = test system: MDA-MB-231; assay: Cytotoxicity against human MDA-MB-231 cells after 3 days by MTT assay; assay type: functional, cell-based
[3] = test system: Arabidopsis thaliana; assay: Estrogenic activity in transgenic Arabidopsis thaliana transfected with pER8:GUS plasmid assessed as beta-glucuronidase expression at 500 uM after 48 hrs using 4-methylumbelliferyl-beta-D-glucuronide by fluorometric assay; assay type: functional, organism-based
Summary of the method: (§1)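 Transgenic Arabidopsis pER8:GUS plants are incubated with or without test compound. GUS expression is quantified by fluorometric assay. 17β-Estradiol is the positive control, run over 0.01–100 μM.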

[4] = test system: MCF7; assay: Cytotoxicity against human MCF7 cells after 3 days by MTT assay; assay type: functional, cell-based
[5] = test system: Hep 3B2; assay: (§2) Cytotoxicity against human Hep3B cells after 3 days by MTT assay; assay type: functional, cell-based
[6] = test system: Arabidopsis thaliana; assay: Estrogenic activity in transgenic Arabidopsis thaliana transfected with pER8:GUS plasmid assessed as beta-glucuronidase expression at 150 to 280 uM after 48 hrs using 4-methylumbelliferyl-beta-D-glucuronide by fluorometric assay; assay type: functional, organism-based; summary of the method: as §1
[7] = test system: Ca9-22; assay: Cytotoxicity against human Ca9-22 cells after 3 days by MTT assay; assay type: functional, cell-based; conditions: for IC50: Ca9-22, 72 h
[8] = test system: A549; assay: Cytotoxicity against human A549 cells after 3 days by MTT assay; assay type: functional, cell-based; conditions: for IC50: A549, 72 h
[9] = as §2; assay type: functional, cell-based, Hep 3B2; conditions: 72 h
[10] = test system: Arabidopsis thaliana; assay: Estrogenic activity in transgenic Arabidopsis thaliana transfected with pER8:GUS plasmid assessed as beta-glucuronidase expression after 48 hrs using 4-methylumbelliferyl-beta-D-glucuronide by fluorometric assay; assay type: functional; summary of the method: as §1
[11] = test system: MCF7; assay: Estrogenic activity in human ER-positive MCF7 cells assessed as secreted alkaline phosphatase activity at 20 uM after 48 hrs by phospha-light reporter chemiluminescence assay; assay type: functional, cell-based
[12] = test system: MCF7; assay: Antiestrogenic activity in human ER-positive MCF7 cells assessed as inhibition of 17beta estradiol-induced secreted alkaline phosphatase activity at 20 nM after 48 hrs by phospha-light reporter chemiluminescence assay; assay type: functional, cell-based
[13] = test system: MCF7; assay: Estrogenic activity in human ER-positive MCF7 cells assessed as secreted alkaline phosphatase activity after 48 hrs by phospha-light reporter chemiluminescence assay; assay type: functional, cell-based
[14] = test system: MCF7; assay: Antiestrogenic activity in human ER-positive MCF7 cells assessed as inhibition of 17beta estradiol-induced cell proliferation at 1 to 20 uM after 48 hrs by MTT assay; assay type: functional, cell-based
[15] = test system: MCF7; assay: Antiestrogenic activity in human ER-positive MCF7 cells assessed as inhibition of 17beta estradiol-induced secreted alkaline phosphatase activity at 1 to 20 uM after 48 hrs by phospha-light reporter chemiluminescence assay; assay type: functional, cell-based
[16] = test system: MCF7; assay: Estrogenic activity in human ER-positive MCF7 cells assessed as secreted alkaline phosphatase activity at 0.01 nM after 48 hrs by phospha-light reporter chemiluminescence assay; assay type: functional, cell-based
[17] = test system: MCF7; assay: Antiestrogenic activity in human ER-positive MCF7 cells assessed as inhibition of 17beta estradiol-induced secreted alkaline phosphatase activity at 2 nM after 48 hrs by phospha-light reporter chemiluminescence assay; assay type: functional, cell-based

SMILES	Activity [1]	Activity [2]	Activity [3]	Activity [4]	Activity [5]	Activity [6]	Activity [7]	Activity [8]	IC50 [9]	Activity [11]	further results
Oc1ccc(C[C@@]2(O)COc3cc(O)ccc3[C@H]2O)cc1	inactive	inactive	Active	inactive	inactive	inactive	inactive	inactive			
COc1cc(O)ccc1C(=O)/C=C/c1ccc(O)cc1									17.9 µM	Active	IC50 ([1]; HepG2, 72 h): 7.37 µM; IC50 ([2]; MDA-MB-231, 72 h): 44.4 µM; IC50 ([4]; MCF7, 72 h): 51.4 µM; MAC [10]: 2.8 µM; IC50 [7]: 57.6 µM; IC50 [8]: 32.6 µM
CC/C(=C(\c1ccccc1)c1ccc(OCCN(C)C)cc1)c1ccccc1											inhibition [12]: Active
O=C1c2ccc(O)cc2OC[C@@H]1Cc1ccc(O)c(O)c1	inactive	inactive		inactive	inactive		inactive	inactive		Active	MAC [10]: 2.7 µM; Activity [13]: Dose-dependent effect
O=C1C=C2CC3(O)COc4cc(O)ccc4C3=C2C=C1O (configuration not stated) [BRAZILEIN]			Active			inactive			12 µM	inactive	inhibition [14]: Active; inhibition [15]: Active
O=c1c(O)coc2cc(O)ccc12	inactive	inactive		inactive	inactive		inactive	inactive		Active	MAC [10]: 8.8 µM
Oc1ccc2c(c1)OC[C@]1(O)Cc3cc(O)c(O)cc3[C@H]21 [BRAZILIN]			Active			inactive			15.9 µM	inactive	inhibition [14]: Active; inhibition [15]: Active
O=c1c(-c2ccc(O)cc2)coc2cc(O)cc(O)c12											inhibition [15]: Active; Activity [13]: Dose-dependent effect
C[C@]12CC[C@@H]3c4ccc(O)cc4CC[C@H]3[C@@H]1CC[C@@H]2O											Activity [16]: Active; Activity [10]: Dose-dependent effect
O=C1c2ccc(O)cc2OC[C@@H]1O	inactive	inactive	Active	inactive		inactive			47.2 µM	inactive	IC50 [7]: 62.2 µM; IC50 [8]: 80.7 µM
CC1(C)O[C@H]2c3ccc(O)cc3OC[C@@]2(Cc2ccc(O)c(O)c2)O1	inactive	inactive	Active	inactive	inactive	inactive	inactive	inactive		Active	
O=C(c1ccc(OCCN2CCCCC2)cc1)c1c(-c2ccc(O)cc2)sc2cc(O)ccc12											inhibition [17]: Active
Oc1ccc(C[C@@]2(O)COc3cc(O)ccc3[C@@H]2O)cc1	inactive	inactive	Active	inactive	inactive	inactive	inactive	inactive			
O=C1c2ccc(O)cc2OC[C@]1(O)Cc1ccc(O)cc1	inactive	inactive		inactive	inactive		inactive	inactive		Active	MAC [10]: 10.9 µM; Activity [13]: Dose-dependent effect
COc1cccc2c1C(=O)c1c(O)c3c(c(O)c1C2=O)C[C@@](O)(C(=O)CO)C[C@@H]3O[C@H]1C[C@H](N)[C@H](O)[C@H](C)O1 [DOXORUBICIN]									1.03 µM		
